# Compounds with a hit are over-represented: about 5.1% of the library has one in this group of screens.
# NF-kB expr up – NF-kB expression increase, human neuronal cells. NF-kB reporter expression; hits give high values. fold change at 12.5 µM. 190,000 compounds, 1.6% hits; in the data active = fold change above about 3.3
# APP 5'UTR act – APP 5'UTR luciferase reporter activation | 190,000 compounds, 1% hits | AID 1276 | activation, % at 2 µM | SH-SY5Y APP 5'UTR luciferase reporter, luminescence; zero percent = DMSO vehicle wells;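 active = activation above a set limit, based on mean plus 3 SD of controls, cut at about 140% in these data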
# STAT1 activator – activators of IFN-gamma induced STAT1 signaling; AID 932; activation (% of control), % at 5.5 µM; NIH 3T3 STAT1-luciferase reporter, luminescence; 100% = IFN-gamma alone, no compound; 200,000 compounds, 2.6% hits;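 active = activation above the screen-wide mean activation plus 3 SD, cut at about 130% in these data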;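 note: raw ratio to IFN-gamma control signal so 100% means no change and 0% no light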
# STAT1 blocker – reduces IFN-gamma driven STAT1 reporter signal. 200,000 compounds, 0.35% hits. AID 920. inhibition, % at 5.5 µM. NIH 3T3 STAT1-luciferase reporter, luminescence;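 active = inhibition above a set limit, the mean inhibition across all tested compounds plus 3 SD, cut at about 34% in these data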;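 note: 0% = IFN-gamma with DMSO and 100% = IFN-gamma with 300 µM nifuroxazide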
# STAT3 inh-1 – reduces IL-6 driven STAT3 reporter signal. inhibition, % at 5.5 µM. 190,000 compounds, 0.89% hits. AID 862. U3A cells, IL-6 STAT3-luciferase reporter, luminescence; host cell line lacks STAT1;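 active = inhibition above the mean inhibition across all screened compounds plus 3 SD, cut at about 44% in these data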;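 note: 0% = DMSO only wells and 100% = 100 µM nifuroxazide control wells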
# STAT3 act – STAT3 signaling activation | 190,000 compounds, 0.91% hits | AID 871 | U3A cells, IL-6 STAT3-luciferase reporter, luminescence; 100% = signal with IL-6 EC80 alone | activation (% of control), % at 5.6 µM;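 active = activation above the screen-wide mean of compound activation plus 3 SD, cut at about 130% in these data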;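 note: 0% = background luminescence of wells with medium and substrate only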
#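 Material: STAT3-luciferase reporter U3A cells. Controls: IL-6-treated wells, 100% activation. Read-out: % activation versus median of IL-6-stimulated wells. Probe or stimulus: IL-6 stimulus at 33 ng/mL final. Timing: compound 1 h, then IL-6 6 h at 37 °C. Signal: reporter luminescence signal.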
# STAT3 inh-2 – STAT3 inhibition, confirmation assay | shares compounds with STAT3 inh-1 | U3A cells, IL-6 STAT3 luciferase reporter, luminescence; cell line lacks STAT1 | inhibition, % at 5.7 µM | 1,200 compounds, 45% hits;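 active = inhibition above the hit cutoff computed for the primary STAT3 screen, cut at about 44% in these data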;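 note: 0% = IL-6 plus DMSO and 100% = IL-6 plus nifuroxazide control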
# NFkB inh 2 – NF-kappaB inhibition in STAT3 inhibitor counter-screen; shares compounds with STAT3 inh-1; HEK293T NF-kB luciferase reporter, TNF-alpha induced; inhibition, % at 5.7 µM; 1,200 compounds, 36% hits; AID 1308;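 active = inhibition above the mean of solvent-only control wells plus 3 SD, cutoff set per campaign, cut at about 13% in these data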;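 note: 0% = TNF-alpha with DMSO and 100% = TNF-alpha with MG high control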
# STAT1 inh 2 – STAT1 inhibition in STAT3 inhibitor counter-screen | NIH 3T3 STAT1-luciferase reporter, IFN-gamma induced, luminescence | 1,200 compounds, 27% hits | inhibition, % at 5.7 µM | shares compounds with STAT3 inh-1;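 active = inhibition above the mean plus 3 SD of solvent-only control wells, limit set per screening run, cut at about 16% in these data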;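 note: 0% = DMSO with IFN-gamma and 100% = nifuroxazide control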
# STAT1 act conf – STAT1 activation, confirmation assay; AID 1262; shares compounds with STAT1 activator; NIH 3T3 STAT1-luciferase reporter, IFN-gamma potentiation, luminescence; 100% = IFN-gamma EC80 alone, no compound; 1,200 compounds, 97% hits; activation (% of control), % at 5.7 µM;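 active = activation above a set limit carried over from the earlier primary STAT1 screen, cut at about 140% in these data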;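 note: simple ratio to median IFN-gamma plus DMSO wells so 0% means no light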
# NFkB act STAT1ct – NF-kappaB activation in STAT1 activator counter-screen; shares compounds with STAT1 activator; HEK293T NF-kB luciferase reporter, TNF-alpha stimulated, luminescence; 100% = TNF-alpha with vehicle only; activation (% of control), % at 5.7 µM; 1,200 compounds, 43% hits; AID 1306;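 active = activation above the mean of solvent-only control wells plus 3 SD, set per campaign, cut at about 130% in these data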;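 note: TNF-alpha given at a submaximal dose yielding about 80% of full reporter signal; values are well signal over median control so 100% means no change and 0% no light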
# STAT3 act 2 – counter-screen for STAT1 activators: human STAT3 activation; shares compounds with STAT1 activator; U3A cells STAT3-luciferase reporter, IL-6, luminescence; cells lack STAT1; 100 = IL-6 alone, no compound effect; activation (% of control), % at 5.7 µM; 1,200 compounds, 46% hits; AID 1316;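 active = activation above the solvent-only control well mean plus 3 SD, set per plate batch, cut at about 110% in these data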;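 note: 0% = no luminescence and 100% = median IL-6 plus DMSO wells; higher means more STAT3 reporter activation so hits are non-selective activators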
# The depositor's hits bear a star; . = not tested or not shown.
SMILES,NF-kB expr up,APP 5'UTR act,STAT1 activator,STAT1 blocker,STAT3 inh-1,STAT3 act,STAT3 inh-2,NFkB inh 2,STAT1 inh 2,others
COc1ccccc1N1CCN(c2ccc(-c3ccccc3)nn2)CC1,6.6*,-90,112,-15,67*,47,41,18*,-65,
COC(=O)c1cn[nH]c1NC(=S)Nc1ccc(C)cc1Cl,1.5,169*,170*,-76,50*,59,10,-24,-170,STAT1 act conf=307*;NFkB act STAT1ct=127;STAT3 act 2=98
Cc1cccc(OCC(=O)NNC(=O)C2CCCCC2C(=O)O)c1 (centres undefined),1.3,-7,105,-6,8,97,.,.,.,
N#Cc1ccc(-c2nnnn2-c2ccc3c(c2)OCO3)cc1,1.3,21,104,-5,1,102,.,.,.,
COc1ccc(CCNC(=O)CSc2nnnn2-c2ccc(OC)c(OC)c2)cc1OC,1,13,94,6,5,99,.,.,.,
O=C(NCc1ccccc1)c1cccc(COc2ccc(Cl)cc2)c1,2,77,124,-26,5,101,.,.,.,
CCc1ccc(NC(=O)c2cc(-c3ccc(F)cc3)on2)cc1,1.2,28,110,-13,21,88,.,.,.,
CCCCc1ccc(-c2ccc(C)cc2O)nc1,7.2*,203*,156*,-60,51*,57,17,-37,-113,STAT1 act conf=198*;NFkB act STAT1ct=110;STAT3 act 2=85
Cc1ccc2nc(-c3ccc(NC(=O)COC(=O)c4ccc([N+](=O)[O-])o4)cc3)sc2c1,6*,106,155*,-62,55*,55,35,-9,-67,STAT1 act conf=170*;NFkB act STAT1ct=99;STAT3 act 2=69
O=[N+]([O-])c1cc(Br)c(OCc2nnc(-c3ccccc3)o2)c(Br)c1,1,20,103,-4,4,103,.,.,.,
Cc1ccc(C)n1NC(=O)c1ccccc1[N+](=O)[O-],1.1,42,103,-4,5,98,.,.,.,
NC(=O)Nc1ccc2c(c1)OCCO2,1.8,.,106,-6,-4,104,.,.,.,
c1ccc(-c2noc(-c3ccc4ccccc4c3)n2)cc1,3,150*,151*,-56,57*,54,0,11,-89,STAT1 act conf=184*;NFkB act STAT1ct=76;STAT3 act 2=91
O=C(Nc1cccc(O)c1)c1noc2c1CCc1ccccc1-2,6.1*,195*,84,18,83*,31,60*,-6,16,
COc1cc(C(=O)NCCc2ccc(S(=O)(=O)N3CCCC3)cc2)cc(OC)c1OC,1,-18,96,3,0,102,.,.,.,
CC1C/C(=C/c2ccccn2)C(=O)/C(=C/c2ccccn2)C1 (centres undefined),0.15,-98,235*,-142,56*,53,36,-19,-45,STAT1 act conf=120;NFkB act STAT1ct=87;STAT3 act 2=79
CC(=O)/C(N=Nc1ccc2c(c1)OCCO2)=C(\C)O,2,16,82,19,68*,44,-6,-10,-92,
O=C1C=C(NC2=CC3OC(c4ccccc4)OCC3OC2=O)CCC1 (centres undefined),0.96,-13,84,18,51*,57,36,21*,18*,
N/C(=N\N=C\c1ccc2c(c1)OCO2)c1nonc1N,7.6*,221*,132*,-34,54*,55,33,-14,-98,
CCN1CCN(S(=O)(=O)c2cc(OCC(=O)NC3CCCCC3)c(C)cc2Cl)CC1,0.68,-42,81,21,77*,38,57*,19*,8,
CCN(C(=O)CCCC(=O)N(CC)c1ccccc1)c1ccccc1,1.2,15,87,14,1,104,.,.,.,
CCOC(=O)c1cnn(-c2ccccc2)c1N,1.9,13,99,1,5,96,.,.,.,
Nc1nc(Nc2ccccc2)nc2ccccc12,5.5*,155*,105,-6,57*,57,14,-23,-92,
CC(=O)c1cn(CC(=O)Nc2ccc(C)cc2C)c2ccccc12,1,-14,73,26,62*,51,61*,12,22*,
Cc1cc(C(F)(F)F)nc(SCCN2CCOCC2)c1C#N,1.2,2,83,17,7,97,.,.,.,
SMILES,NF-kB expr up,APP 5'UTR act,STAT1 activator,STAT1 blocker,STAT3 inh-1,STAT3 act,STAT3 inh-2,NFkB inh 2,STAT1 inh 2,others
c1ccc(-c2cc(CSc3nc4ccccc4[nH]3)on2)cc1,0.79,-12,88,13,46*,63,37,11,14,
CCN(CC)S(=O)(=O)c1ccc(N2CCOCC2)c(NC(=O)C23CC4CC(CC(Cl)(C4)C2)C3)c1,0.76,1,93,8,-15,110,.,.,.,
COc1ccc(-c2nc(CC(=O)O)cs2)cc1,0.91,7,99,1,4,100,.,.,.,
COc1ccc2nc(NC(=S)N(C)C)sc2c1,11*,48,171*,-77,44*,65,21,-48,-165,STAT1 act conf=257*;NFkB act STAT1ct=127;STAT3 act 2=86
CCc1cccc(CC)c1NC(=S)N(CCN(C)C)C(C)c1cccnc1 (centres undefined),1.2,-5,98,0,-9,114,.,.,.,
Cc1cc(OCC(=O)Nc2ccncc2)ccc1Br,0.97,2,99,1,57*,56,52*,-4,0,
O=C(C1CCC(C(=O)N2CCc3ccccc32)CC1)N1CCc2ccccc21 (centres undefined),1.2,-16,97,4,11,95,.,.,.,
Clc1ccc(CCNc2ncnc3nc[nH]c23)cc1,0.97,-2,98,3,52*,61,35,1,-13,

# Bioassay records as filed in PubChem.
